# High-throughput results (PubChem BioAssay)
# Compounds with a hit are over-represented: about 3.9% of the library has one in this group of screens.
# M1 ag = agonists of human M1 muscarinic receptor | AID 588814 | CHO-K1 hM1, Fluo-8 calcium fluorescence, agonist mode; 0% DMSO, 100% acetylcholine EC100 | P11229 | activation, % at 3 µM | hit rate 0.33% among 360,000;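 active = activation above the run's mean compound activation plus 3 SD, cut at about 16% in these data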;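 also: peak over basal fluorescence ratio within a 140 s kinetic read after compound addition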
# m5-HT2A agonist = agonists of mouse serotonin 5-HT2A receptor (HTR2A); activation, % at 7.6 µM; CHO-K1 mHTR2A beta-arrestin complementation, luminescence; percent of 30 µM serotonin response; hit rate 0.66% among 360,000;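 active = activation above a run cutoff, the mean activation of all tested compounds plus 3 SD, cut at about 14% in these data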;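 also: 0% = plate median of compound wells and 100% = 30 µM serotonin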
# Target sequence (P35363 whole entry, looked up): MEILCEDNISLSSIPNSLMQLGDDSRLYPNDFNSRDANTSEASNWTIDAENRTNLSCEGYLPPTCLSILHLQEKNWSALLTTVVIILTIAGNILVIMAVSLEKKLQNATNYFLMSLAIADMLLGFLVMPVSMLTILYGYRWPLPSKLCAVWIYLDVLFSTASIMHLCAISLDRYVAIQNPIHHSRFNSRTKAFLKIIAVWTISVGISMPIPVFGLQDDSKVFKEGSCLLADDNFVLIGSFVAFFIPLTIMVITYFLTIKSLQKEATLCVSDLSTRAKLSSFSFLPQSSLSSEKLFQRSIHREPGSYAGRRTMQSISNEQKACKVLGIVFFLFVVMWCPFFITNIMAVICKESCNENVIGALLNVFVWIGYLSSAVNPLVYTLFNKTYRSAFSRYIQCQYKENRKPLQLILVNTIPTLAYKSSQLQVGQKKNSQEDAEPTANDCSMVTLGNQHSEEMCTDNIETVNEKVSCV
# CHRM1 PAM = human CHRM1 positive allosteric modulation; P11229; CHO-K1 hM1, Fluo-8 calcium fluorescence, ACh EC20; 0% = ACh EC20, 100% = maximal ACh; activation, % at 3 µM; hit rate 0.088% among 360,000; in the data active = activation above about 19%, passing the limit was not always enough
# TAAR1 ag = human TAAR1 agonism; activation, % at 3 µM; CHO RD-HGA16 TAAR1, Fluo-8 calcium fluorescence; vehicle wells 0%, saturating PEA agonist 100%; Q96RJ0; hit rate 0.99% among 360,000;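 active = activation above the mean activation of all test compounds in the run plus 3 SD, cut at about 38% in these data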
#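 Signal – calcium-sensitive Fluo-8 signal, excitation 470-495, emission 515-575 nm · System – RD-HGA16 (CHO) cells co-expressing Gα16 and hTAAR1 · Incubation – 17-24 h seeding, 75 min 37 °C dye, 30 min RT · Compound dosing – 3 µM single concentration · Repeats – no replicates (n 1)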
# TAAR1 antagonist = antagonists of human TAAR1; CHO RD-HGA16 TAAR1, Fluo-8 calcium fluorescence, antagonist; Q96RJ0; hit rate 1.5% among 360,000; inhibition, % at 3 µM;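 active = inhibition above a per-plate cutoff, the mean inhibition of test compounds on that plate plus 3 SD, cut at about 49% in these data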;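 also: 0% = DMSO plus EC80 beta-PEA response and 100% = DMSO alone without agonist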
#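 Test system: hTAAR1-expressing CHO RD-HGA16 cells, Gα16-coupled; Probe or stimulus: EC80 β-phenethylamine stimulus; Compound dosing: single nominal final test compound concentration of 3 µM; Timing: 140 s kinetic read after compound, 140 s after agonist; Signal: Fluo-8 calcium-sensitive fluorescence; Measure: % inhibition of agonist calcium response; Controls: DMSO and EC80 PEA controls.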
# CHRM1 antagonist = blocks human M1 muscarinic receptor. hit rate 1.3% among 360,000. inhibition, % at 3 µM. CHO-K1 hM1, Fluo-8 calcium fluorescence, ACh EC80 antagonist. P11229;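 active = percent inhibition above its own plate's cutoff, namely the mean of that plate's compound wells plus 3 SD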;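 also: peak over basal fluorescence ratio during 140 s after agonist addition; 0% = ACh EC80 plus DMSO and 100% = DMSO alone without agonist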
# * marks the source's active call; other numbers are inactive results; · = not tested or not shown.
SMILES,M1 ag,m5-HT2A agonist,CHRM1 PAM,TAAR1 ag,TAAR1 antagonist,CHRM1 antagonist
COc1cc2c(cc1OC)C(C(=O)N(C)C1CCCCC1)C1CCCCN1C2=O (configuration not stated),-8,-2,7,3,10,-12
Clc1ccccc1Nc1ncnc(-n2cccc2)n1,-4,-1,4,17,1,1
Nc1c2c(nc3sc4c(c13)CCCC4)CCCCC2,-3,-10,-20,0,-8,36*
Clc1ccc(OCC#CCN2CCCCCC2)cc1,-6,-13,-22,4,18,49*
COc1cc(Br)cc(CN2CCN(C)CC2)c1O,-15,2,-32,·,·,59*
Oc1ccccc1-[n+]1c(-c2ccccc2)cc(-c2ccccc2)cc1-c1ccccc1,-8,-5,-22,8,51*,30
COc1cc(N2CCOCC2)ccc1/C=C1\C(=O)NC(=O)N(Cc2ccc3c(c2)OCO3)C1=O,1,-1,6,7,-51,0
Cc1ccc(C2C(=O)NC(=O)NC2=O)cc1,-2,0,15,1,-15,-13
CN1CCN(Cc2ccccc2Sc2ccccc2)CC1,-10,-7,-22,6,1,100*
COC(=O)C1=C(c2ccc(Cl)c(C(F)(F)F)c2)C[C@@H]2CC[C@H]1N2C(=O)NCCO,-8,-2,-1,8,-9,0
O=S(=O)(NC1CN2CCC1CC2)c1ccc(Cl)cc1 (configuration not stated),-12,-5,-19,-3,-6,25*
CNc1cc(Cl)c2nonc2c1[N+](=O)[O-],-1,-9,1,3,15,25*
CN1C2CCC1CC(OC(=O)c1cc(Cl)cc(Cl)c1)C2 (configuration not stated),-4,2,-22,7,2,47*
COc1cccc(OC)c1CN1CCCC(C(=O)c2cccc(Cl)c2)C1 (configuration not stated),-9,-6,-21,4,-9,22
CNC(=S)N1CCN(CCN=Cc2c(O)n(-c3ccc(C)cc3)c(=S)[nH]c2=O)CC1,-5,0,12,0,8,-7
CCN1/C(=C/C=C/C2=[N+](CC)c3ccccc3C2(C)C)C(C)(C)c2ccccc21,460*,-12,-28,263*,106*,100*
COc1ccc(C(=O)NC(=S)N2C[C@H]3C[C@H](C2)c2cccc(=O)n2C3)cc1,-2,4,3,0,-14,-8
CC(=O)c1cccc(NC(=O)N2C[C@H]3C[C@@H](C2)c2cccc(=O)n2C3)c1,-3,-4,5,1,-14,-12
O=C1CCCN1CC#CCN1CCCC1,102*,1,-15,8,-12,87*
C[N+](C)(C)CCc1ccc(O)cc1,35*,8,0,1,-7,-7
COc1cc2cc(C(=O)N3CC(COS(C)(=O)=O)c4ccc(O)cc43)[nH]c2c(OC)c1OC (configuration not stated),0,-3,-1,·,·,-4
COc1ccccc1OCC#CCN1CCCC1,-7,2,-22,5,9,90*
O=C(NC(=C(Cl)Cl)P(=O)(c1ccccc1)c1ccccc1)c1ccccc1,-4,4,12,1,11,-9
CCCNC(=O)N1[C@H]2CC[C@@H]1C(C(=O)OC)=C(c1ccc(OC)c(OC)c1)C2,-4,1,3,4,-6,1
COc1ccc(C(=O)C2CCCN(Cc3ccc(F)cc3F)C2)cc1F (configuration not stated),-8,-4,-26,1,-3,71*
SMILES,M1 ag,m5-HT2A agonist,CHRM1 PAM,TAAR1 ag,TAAR1 antagonist,CHRM1 antagonist
O=c1[nH]c2ccccc2n1C1CCN(CCCC(c2ccc(F)cc2)c2ccc(F)cc2)CC1,21*,-3,-10,-2,-2,7
CNCC(O)c1cc(OCc2ccccc2)c(OCc2ccccc2)cc1F (configuration not stated),0,-4,7,45*,15,6
CC(=O)N1CCN(Cc2ccc(Cl)nc2)CC1,-3,7,28*,2,6,-2
Cc1cccn2c(=O)c3c(nc12)N1CCCCCC1C1(C3)C(=O)N(C)C(=O)N(C)C1=O (configuration not stated),-3,2,6,-3,-21,-10
CCN(CC)CCOC(=O)c1ccc(N=Cc2c(O)[nH]c(=O)[nH]c2=O)cc1,-7,-7,-15,2,-6,22*
Cc1cc(C(=O)OCC(=O)Nc2ccc(F)cc2)c(C)n1C1CC1,-3,-6,4,6,-1,-8
CC(=O)OC1(c2ccccc2)CCN(C2CCCCC2)CC1C (configuration not stated),-7,4,-23,0,-22,31*
CC(CC(C#N)(c1ccccc1)c1ccccc1)N1CCOCC1 (configuration not stated),-9,-6,-30,-3,3,99*
CN1C2CCC1CC(OC(c1ccccc1)c1ccccc1N)C2 (configuration not stated),-6,-10,-26,2,-7,99*
COc1cc(C(=O)OC2C[C@H]3CC[C@@H](C2)N3C)ccc1O (some centres not stated),-10,0,-4,0,-5,0
COC(=O)[C@@H]1N=C(c2ccc(OC)cc2)O[C@]12C(=O)N(Cc1ccccc1)c1ccccc12,·,-5,·,2,5,·
CN(C)CCSC1c2ccccc2CSc2ccccc21 (configuration not stated),-8,-11,-27,4,-14,99*
COc1ccc(CCNCc2ccccc2)cc1,-7,10,-4,6,-8,5
CC1CCCC(NC(=O)CNC(=S)N2CC3CC(C2)c2cccc(=O)n2C3)C1C (configuration not stated),-3,-4,5,1,-4,-6
CC(C)=CCc1c(O)cc2c(c1O)C(=O)CC(c1ccc(O)cc1)O2 (configuration not stated),13,3,14,42*,19,-3
C(#CCN1CCCCC1)CN1CCCCC1,-11,1,-9,·,·,11
CS(=O)(=O)c1ccc(C2=C(CNC(=O)c3ccc([N+](=O)[O-])cc3)[C@H]3CC[C@@H](C2)N3CCOc2ccccc2)cc1,-11,-2,-19,0,-23,23
COc1ccc(C(=O)C2CCCN(C3CSCCSC3)C2)c(C)c1 (configuration not stated),-7,-3,-23,5,-7,54*
O=P(Nc1ccccc1)(Nc1ccccc1)Oc1cccc(Cl)c1,10,1,-20,14,52*,30
c1ccc(C(c2ccccc2)c2ccncc2)cc1,-6,-11,-28,5,-9,70*
Cc1cc(C)cc(N2C(=O)NC(=O)/C(=C/c3cccn3-c3ccc(Cl)cc3)C2=O)c1,-5,0,7,17,-6,-8
